Only some compounds are listed: those with a hit (about 2.3% of all), similar ones and a draw of the others.
TRPC4 potent: allosterically enhances the mouse TRPC4 cation channel. HEK293 TRPC4beta/mu-opioid, DAMGO EC20, Fluo-4 Ca2+ flux; hits give high values. B-score at 10 µM. 310,000 tested, 0.42% active. AID 2227;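 active = B-score of calcium response area above 5 SD of library B-scores, with initial fluorescence ratio within 5 SD of library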
TRPC6 inh: inhibitors of mouse TRPC6 channel; Q61143; B-score at 10 µM; 310,000 tested, 1.1% active; AID 2553; HEK293-TRPC6, membrane potential dye, ACh-evoked depolarization; hits give low values;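 active = B-score under library mean minus 3 SD, initial fluorescence not abnormally high, positive integrated signal ratio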;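 note: B-score derived from integrated fluorescence ratio over the kinetic read; more negative B-score means stronger inhibition of depolarization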
Target sequence (Q61143 whole entry, looked up): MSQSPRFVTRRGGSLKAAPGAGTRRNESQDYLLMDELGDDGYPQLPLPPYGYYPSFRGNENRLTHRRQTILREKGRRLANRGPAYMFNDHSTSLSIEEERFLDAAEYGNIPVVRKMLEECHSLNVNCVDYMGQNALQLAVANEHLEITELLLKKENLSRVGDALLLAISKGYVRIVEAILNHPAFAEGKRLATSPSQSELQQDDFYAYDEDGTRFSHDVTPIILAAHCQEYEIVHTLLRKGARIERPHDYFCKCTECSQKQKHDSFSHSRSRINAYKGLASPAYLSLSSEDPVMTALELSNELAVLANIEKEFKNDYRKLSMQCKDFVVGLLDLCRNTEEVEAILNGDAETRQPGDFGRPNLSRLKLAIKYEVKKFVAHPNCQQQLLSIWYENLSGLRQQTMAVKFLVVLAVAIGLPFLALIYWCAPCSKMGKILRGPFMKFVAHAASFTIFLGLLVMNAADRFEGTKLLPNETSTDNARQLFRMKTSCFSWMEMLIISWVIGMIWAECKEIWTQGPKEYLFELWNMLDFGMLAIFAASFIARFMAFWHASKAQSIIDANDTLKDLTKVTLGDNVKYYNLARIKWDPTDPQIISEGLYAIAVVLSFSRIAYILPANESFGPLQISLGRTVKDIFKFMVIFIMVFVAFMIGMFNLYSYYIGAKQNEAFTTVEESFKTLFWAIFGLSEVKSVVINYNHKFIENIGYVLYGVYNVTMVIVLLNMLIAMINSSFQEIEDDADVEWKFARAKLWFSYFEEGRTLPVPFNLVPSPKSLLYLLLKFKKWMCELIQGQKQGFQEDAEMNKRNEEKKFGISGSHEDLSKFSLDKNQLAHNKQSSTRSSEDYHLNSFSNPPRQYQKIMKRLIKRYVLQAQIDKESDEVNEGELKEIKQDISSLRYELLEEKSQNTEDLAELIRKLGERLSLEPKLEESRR
TRPC4 block: blocks the mouse TRPC4 cation channel; 300,000 tested, 0.39% active; Q9QUQ5; B-score at 10 µM; HEK293 TRPC4beta/mu-opioid, DAMGO-evoked Fluo4 calcium flux; hits give low values;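 active = B-score over 3 SD under the library average, no early fluorescence shift, positive overall ratio signal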
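Assay system: HEK293 cells with stable TRPC4beta plus mu-opioid receptor expression; Probe or stimulus: DAMGO in two steps, submaximal then maximal; Dosing: single-point compound dosing; Measured by: Fluo4 calcium-dye fluorescence, kinetic read; Read-out basis: B score from integrated Fluo4 fluorescence ratio.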
TRPC6 act: mouse TRPC6 channel activation | Q61143 | AID 2550 | 310,000 tested, 0.13% active | B-score at 10 µM | HEK293-TRPC6 membrane potential dye fluorescence; hits give high values;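 active = B-score of the integrated fluorescence ratio above library mean plus 3 SD, and starting fluorescence ratio within library mean plus 5 SD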;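 note: higher score means more depolarization so channel activation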
TRPC4 act: activators of mouse TRPC4 channel; HEK293 TRPC4beta/mu-opioid, Fluo4 calcium fluorescence; hits give high values; 310,000 tested, 0.49% active; Q9QUQ5; B-score at 10 µM;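 active = B-score above 5 SD of library B-scores, and initial fluorescence ratio not above library mean plus 5 SD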;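 note: positive B-score marks a calcium rise read as TRPC4 activation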
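Assay system: HEK293 stable line with TRPC4beta plus mu-opioid receptor; schedule: 45 min room-temperature Fluo4 loading, 110 s read; technique: kinetic Fluo4 calcium fluorescence; evaluation: integrated baseline-normalised fluorescence ratio, converted to per-well B score; controls: buffer (low) and maximal DAMGO (high)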
Numbers stand for hits.

`CN(C)CCNC(=O)c1sc2cccc(F)c2c1Cl` gave TRPC4 potent 11, TRPC6 inh inactive, TRPC4 block inactive, TRPC6 act inactive and TRPC4 act inactive.
Cc1ccc(S(=O)(=O)c2c(C(=O)c3ccccc3)cnc3cc4c(cc23)OCCO4)cc1 was read as TRPC4 potent 18, TRPC6 inh inactive, TRPC4 block inactive, TRPC6 act inactive and TRPC4 act inactive.
Screening CCC(Cc1ccccc1)NC(=O)CCc1ccccc1 (stereo not given) returned TRPC4 potent inactive, TRPC6 inh inactive, TRPC4 block inactive, TRPC6 act inactive and TRPC4 act inactive.
`CC(C)CNC(=S)N1CCN(c2nc3ccccc3s2)CC1` gave TRPC4 potent inactive, TRPC6 inh inactive, TRPC4 block inactive, TRPC6 act inactive and TRPC4 act inactive.
Screening CSCC[C@H](NC(=O)[C@H](Cc1ccccc1)n1c(=O)[nH]c2ccccc2c1=O)C(=O)N1CCC(C(=O)O)CC1 returned TRPC4 potent inactive, TRPC6 inh inactive, TRPC4 block inactive, TRPC6 act inactive and TRPC4 act inactive.
`COc1ccc(Cn2c(=O)c3c(nc(NCCO)n3C)n(C)c2=O)cc1` gave TRPC4 potent 12, TRPC6 inh inactive, TRPC4 block inactive, TRPC6 act inactive and TRPC4 act inactive.
CC(Oc1ccc(Cl)cc1)C(=O)NNC(=S)NC(=O)c1ccco1 (stereo not given) was read as TRPC4 potent inactive, TRPC6 inh inactive, TRPC4 block inactive, TRPC6 act inactive and TRPC4 act 183.
`CC(C)(C)Cc1nnc(NS(=O)(=O)c2ccc([N+](=O)[O-])cc2)s1` gave TRPC4 potent inactive, TRPC6 inh inactive, TRPC4 block inactive, TRPC6 act inactive and TRPC4 act inactive.
C=CCNc1nc(N2CCCC2)nc2ccccc12 was read as TRPC4 potent inactive, TRPC6 inh inactive, TRPC4 block -7, TRPC6 act inactive and TRPC4 act inactive.
CCOc1ccc(NC(=O)CN(C)C(=O)CC2OC(=O)c3ccccc32)cc1OCC (stereo not given) was read as TRPC4 potent inactive, TRPC6 inh inactive, TRPC4 block inactive, TRPC6 act inactive and TRPC4 act inactive.
`CN(C)CCN(C(=O)c1ccc(C(=O)c2ccccc2)cc1)c1nc2cc3c(cc2s1)OCO3` gave TRPC4 potent inactive, TRPC6 inh inactive, TRPC4 block inactive, TRPC6 act inactive and TRPC4 act inactive.
`Cc1ccc(S(=O)(=O)NC2CC2)cc1[N+](=O)[O-]` gave TRPC4 potent inactive, TRPC6 inh inactive, TRPC4 block inactive, TRPC6 act inactive and TRPC4 act inactive.
O=C(N/N=C/c1cc([N+](=O)[O-])cc(Br)c1O)C12CC3CCC(CC(C3)C1)C2 was read as TRPC4 potent inactive, TRPC6 inh inactive, TRPC4 block inactive, TRPC6 act inactive and TRPC4 act 136.
`O=C(/C=C/c1ccco1)Oc1cc(Br)cc(/C=N/NC(=O)c2ccccc2O)c1` gave TRPC4 potent 12, TRPC6 inh inactive, TRPC4 block inactive, TRPC6 act inactive and TRPC4 act inactive.
For CCCCN(C)CCNC(=O)C1CCN(S(=O)(=O)c2cccc3nsnc23)CC1 the results were TRPC4 potent 11, TRPC6 inh inactive, TRPC4 block inactive, TRPC6 act inactive and TRPC4 act inactive.
COc1ccc(CCNC(=O)[C@@H](NC(=O)N2CC(=O)Nc3ccccc32)C(C)C)cc1OC was read as TRPC4 potent inactive, TRPC6 inh inactive, TRPC4 block inactive, TRPC6 act inactive and TRPC4 act inactive.
For CCN(CC)CCCN1CC(O)=C(c2nc3ccccc3s2)C1=N the results were TRPC4 potent 12, TRPC6 inh inactive, TRPC4 block inactive, TRPC6 act inactive and TRPC4 act inactive.
Screening Cc1ccc(C(=O)c2coc3ccc(O)cc23)cc1 returned TRPC4 potent inactive, TRPC6 inh inactive, TRPC4 block inactive, TRPC6 act inactive and TRPC4 act inactive.
`CN1CCC(=C2c3ccccc3CC(=O)c3sccc32)CC1` gave TRPC4 potent inactive, TRPC6 inh inactive, TRPC4 block inactive, TRPC6 act inactive and TRPC4 act inactive.
For Cc1ccccc1-c1nnc(SCC(=O)N(C)c2c(N)n(Cc3ccccc3)c(=O)[nH]c2=O)n1C the results were TRPC4 potent inactive, TRPC6 inh inactive, TRPC4 block inactive, TRPC6 act inactive and TRPC4 act inactive.
Screening CCc1ccc(-c2nc(CN3CCC(C(=O)NCc4ccccc4OC)CC3)c(C)o2)cc1 returned TRPC4 potent inactive, TRPC6 inh inactive, TRPC4 block inactive, TRPC6 act inactive and TRPC4 act inactive.
Screening CC1(c2ccc(Cl)cc2Cl)OCC(Cn2ccnc2)O1 (stereo not given) returned TRPC4 potent inactive, TRPC6 inh inactive, TRPC4 block inactive, TRPC6 act inactive and TRPC4 act 105.
`COC(=O)c1c(NC(=O)C2CCCCC2C(=O)O)sc2c1CCCCC2` (stereo not given) gave TRPC4 potent inactive, TRPC6 inh inactive, TRPC4 block inactive, TRPC6 act inactive and TRPC4 act inactive.
COC(=O)c1ccc(N2CCOCC2)c(NC(=O)c2cccnc2)c1 was read as TRPC4 potent inactive, TRPC6 inh inactive, TRPC4 block inactive, TRPC6 act inactive and TRPC4 act inactive.
`COc1ccc(NC(=O)c2cccc(N3C(=O)C4CC=C(C)CC4C3=O)c2)c(OC)c1` (stereo not given) gave TRPC4 potent inactive, TRPC6 inh inactive, TRPC4 block -6, TRPC6 act inactive and TRPC4 act inactive.
Screening CCCN(CCC)CCCNC(=O)c1ccc2c(c1)N(CC)C(=O)c1ccccc1S2=O (stereo not given) returned TRPC4 potent inactive, TRPC6 inh inactive, TRPC4 block inactive, TRPC6 act inactive and TRPC4 act 66.
For Cc1ccc(-n2cc(CN3CCN(Cc4nccn4C)CC3)c(-c3ccc(F)cc3)n2)cc1 the results were TRPC4 potent inactive, TRPC6 inh inactive, TRPC4 block inactive, TRPC6 act inactive and TRPC4 act inactive.
For COc1cccc(O)c1CN1CCCC(C(=O)c2cccc(C(F)(F)F)c2)C1 (stereo not given) the results were TRPC4 potent inactive, TRPC6 inh inactive, TRPC4 block -7, TRPC6 act inactive and TRPC4 act inactive.
Screening Cc1ccc(C)c2[nH]c(=O)c(CN(Cc3nnnn3C3CCCCC3)CC3CCCO3)cc12 (stereo not given) returned TRPC4 potent inactive, TRPC6 inh inactive, TRPC4 block -6, TRPC6 act inactive and TRPC4 act inactive.
Screening COc1ccc(CN2CCCC2C(=O)Nc2ccc(OC)c(OC)c2)cc1OC (stereo not given) returned TRPC4 potent inactive, TRPC6 inh -5.7, TRPC4 block inactive, TRPC6 act inactive and TRPC4 act inactive.
`COc1ccc2c(c1)c(C(C)=O)c(C)n2-c1ccccc1OC` gave TRPC4 potent inactive, TRPC6 inh inactive, TRPC4 block inactive, TRPC6 act inactive and TRPC4 act inactive.
`CC(C)(C)c1ccccc1NC(=O)NC1CCN(Cc2c(F)cccc2Cl)CC1` gave TRPC4 potent inactive, TRPC6 inh inactive, TRPC4 block inactive, TRPC6 act inactive and TRPC4 act 116.
`CCOC(=O)C1(CCOc2ccccc2)CCN(Cc2cccn2-c2ncccn2)CC1` gave TRPC4 potent inactive, TRPC6 inh inactive, TRPC4 block -9, TRPC6 act inactive and TRPC4 act inactive.
